Reference: ChEMBL document CHEMBL1158617, “New estrogenic compounds isolated from Broussonetia kazinoki” (Bioorg Med Chem Lett, 2010)
The source made the active and inactive calls. No cut-off for these calls is given here.

Key:
MCF7 [1] = test: Up-regulation of pS2 gene expression in human MCF7 cells at 10 uM after 24 hrs by RT-PCR analysis; assay type: functional, cell-based
Method in brief: (§1)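 MCF-7 cells were treated 24 h with compounds at 10 µM. Steady-state mRNA levels were quantified by qPCR, with constitutive human β-actin mRNA as internal control, relative to untreated control.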

Estrogen receptor beta [2] = biological target: T1, Estrogen receptor beta (Homo sapiens, UniProt Q92731); test: Displacement of [3H]17-beta-estradiol from human recombinant full length ERbeta
T1 sequence (Q92731 whole entry): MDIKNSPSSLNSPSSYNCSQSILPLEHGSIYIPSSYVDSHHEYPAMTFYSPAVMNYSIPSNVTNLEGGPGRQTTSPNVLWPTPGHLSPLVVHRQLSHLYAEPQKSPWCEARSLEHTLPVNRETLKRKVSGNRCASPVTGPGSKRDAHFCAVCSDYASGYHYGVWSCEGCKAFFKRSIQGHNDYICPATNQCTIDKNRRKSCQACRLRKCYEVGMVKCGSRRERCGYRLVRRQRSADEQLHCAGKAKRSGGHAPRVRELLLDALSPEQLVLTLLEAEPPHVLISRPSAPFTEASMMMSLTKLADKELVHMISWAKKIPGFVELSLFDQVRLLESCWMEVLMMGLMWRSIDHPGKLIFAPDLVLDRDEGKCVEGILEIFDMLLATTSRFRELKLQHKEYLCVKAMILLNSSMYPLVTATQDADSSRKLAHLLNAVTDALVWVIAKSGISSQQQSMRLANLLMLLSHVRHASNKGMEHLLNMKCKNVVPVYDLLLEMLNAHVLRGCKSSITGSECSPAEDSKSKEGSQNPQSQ
Method in brief: (§2)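 Competitive ligand-binding assay with recombinant human ER-α or ER-β. Test compounds displace the labelled estrogen ligand, and IC50 is derived from the displacement curves.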

Homo sapiens = species on record: Homo sapiens; test: Selectivity ratio of IC50 for human recombinant full length ERbeta to IC50 for human recombinant full length ERalpha
Estrogen receptor [3] = biological target: T2, Estrogen receptor (Homo sapiens, UniProt P03372); test: Displacement of [3H]17-beta-estradiol from human recombinant full length ERalpha; method in brief: as §2
T2 sequence (P03372 whole entry): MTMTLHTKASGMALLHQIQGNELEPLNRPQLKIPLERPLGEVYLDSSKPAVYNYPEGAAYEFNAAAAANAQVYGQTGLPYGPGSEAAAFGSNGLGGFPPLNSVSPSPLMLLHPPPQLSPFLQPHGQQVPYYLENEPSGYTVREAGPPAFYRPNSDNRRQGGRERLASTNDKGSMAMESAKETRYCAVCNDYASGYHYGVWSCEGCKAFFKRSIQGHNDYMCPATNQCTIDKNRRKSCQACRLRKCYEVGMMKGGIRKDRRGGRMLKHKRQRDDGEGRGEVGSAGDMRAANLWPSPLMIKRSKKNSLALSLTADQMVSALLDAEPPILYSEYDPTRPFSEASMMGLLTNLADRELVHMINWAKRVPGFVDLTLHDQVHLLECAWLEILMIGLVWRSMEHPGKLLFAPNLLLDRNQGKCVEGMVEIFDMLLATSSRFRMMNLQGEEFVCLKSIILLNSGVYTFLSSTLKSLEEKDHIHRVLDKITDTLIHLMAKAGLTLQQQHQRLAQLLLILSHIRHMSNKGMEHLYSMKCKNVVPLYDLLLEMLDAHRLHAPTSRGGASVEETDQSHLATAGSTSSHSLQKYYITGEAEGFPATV

Estrogen receptor beta [4] = biological target: T1, Estrogen receptor beta; test: Displacement of [3H]17-beta-estradiol from human recombinant full length ERbeta relative to estradiol
Method in brief: (§3)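 Relative binding affinity is taken from the competitive binding IC50s against recombinant human ER-α or ER-β. RBA = 100 × IC50(E2)/IC50(compound).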

[5] = biological target: T3, Estrogen receptor (Homo sapiens) (UniProt P03372); test: Displacement of [3H]17-beta-estradiol from human recombinant full length ERalpha relative to estradiol; method in brief: as §3
T3 sequence (whole entry): T2 sequence (P03372 whole entry)

MCF7 [6] = test: Down-regulation of ERalpha mRNA expression in human MCF7 cells at 10 uM after 24 hrs by RT-PCR analysis; assay type: functional, cell-based; method in brief: as §1
MCF7 [7] = test: Down-regulation of ERalpha mRNA expression in human MCF7 cells at 10 uM after 24 hrs by SDS PAGE and immunoblot analysis; assay type: functional, cell-based; conditions: in the assay text read “protein” for “mRNA”
Method in brief: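 MCF-7 cells were treated 24 h with 10 µM compounds, with 10 nM E2 as reference. Total protein extracts were run on SDS–PAGE and immunoblotted with anti-ER-α and anti-β-actin antibodies. ER-α protein was compared with control.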

MCF7 [8] = test: Up-regulation of progesterone receptor gene expression in human MCF7 cells at 10 uM after 24 hrs by RT-PCR analysis; assay type: functional, cell-based; method in brief: as §1
Estrogen receptor beta [9] = biological target: T1, Estrogen receptor beta; test: Transactivation of human recombinant ERbeta expressed in african green monkey CV1 cells co-expressing ERE-Luc after 24 hrs by luciferase reporter gene assay; assay type: cell-based, CV-1
Method in brief: (§4)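 CV-1 cells were transfected with an ERE-Luc reporter plus a hER-α or hER-β expression vector. Cells were incubated 24 h with compounds, then lysed, and luciferase expression was measured. Data are mean ± SD (n = 3), and EC50 comes from the dose-response.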

[10] = biological target: T3, Estrogen receptor (Homo sapiens); test: Transactivation of human recombinant ERalpha expressed in african green monkey CV1 cells co-expressing ERE-Luc after 24 hrs by luciferase reporter gene assay in presence of ER antagonist ICI 182780; assay type: functional, cell-based; conditions: CV-1
Estrogen receptor [11] = biological target: T2, Estrogen receptor; test: Transactivation of human recombinant ERalpha expressed in african green monkey CV1 cells co-expressing ERE-Luc after 24 hrs by luciferase reporter gene assay; assay type: cell-based, CV-1; method in brief: as §4

IC50 (Estrogen receptor beta [2]) [µM] | Ratio IC50 (Homo sapiens) | IC50 (Estrogen receptor [3]) [µM] | RBA (Estrogen receptor beta [4]) [%] | RBA [5] [%] | EC50 (Estrogen receptor beta [9]; cv-1) | EC50 (Estrogen receptor beta [9]; read-out: EC50) [µM] | Activity [10] | EC50 (Estrogen receptor [11]; cv-1) | EC50 (Estrogen receptor [11]; read-out: EC50) [µM] | SMILES | Activity (MCF7 [1]) | Activity (MCF7 [6]) | Activity (MCF7 [7]) | Activity (MCF7 [8])
96 | 1.75 | 151 | 0.007 | 0.004 | – | – | – | – | – | CC(C)=CCc1c([C@H]2CCc3ccc(O)cc3O2)cc(O)c(O)c1CC=C(C)C | Active | Active | Active | Active
1.8 | 5.71 | 8.1 | 0.394 | 0.069 | Dose-dependent effect | 0.53 | inactive | Dose-dependent effect | 1.59 | COc1ccc(CCCc2ccc(O)cc2)c(O)c1 [BROUSSONIN A] | Active | Active | Active | Active
41.7 | 1.7 | 57.2 | 0.017 | 0.01 | – | – | – | – | – | CC(C)=CCc1c([C@H]2CCc3ccc(O)cc3O2)ccc(O)c1O [KAZINOL U] | Active | Active | Active | Active
14.7 | 2.29 | 26.2 | 0.048 | 0.021 | – | – | – | – | – | Oc1ccc([C@H]2CCc3ccc(O)cc3O2)cc1 [TUPICHINOL C] | Active | Active | Active | Active
